Experimental data from ChEMBL document CHEMBL5316292 (J Med Chem, 2023).
Calls of active or inactive are those of the source. The rule behind the calls is not given here.

Experiments:
[1] = target: T1, Bromodomain-containing protein 3 (Homo sapiens, UniProt Q15059); assay: Binding affinity to human partial length BRD3 BD1 (P24 to E144 residues) expressed in bacterial expression system assessed as change in melting temperature at 50 uM at 20 to 85 degreeC by SYPRO orange staining based thermal shift assay
Summary of the method: (§1)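 DSF thermal shift. 10 µM BD in 50 mM HEPES, 500 mM NaCl pH 7.5, with 50 µM compound or DMSO-matched control and 1:1000 Sypro Orange (ex 465/em 590 nm). Ramp 20–85 °C at 0.03 °C/s. Tm taken as the midpoint between fluorescence max and min. At least three independent experiments, SEM in °C.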
Target sequence in this assay (Q15059 2-726 limits assumed): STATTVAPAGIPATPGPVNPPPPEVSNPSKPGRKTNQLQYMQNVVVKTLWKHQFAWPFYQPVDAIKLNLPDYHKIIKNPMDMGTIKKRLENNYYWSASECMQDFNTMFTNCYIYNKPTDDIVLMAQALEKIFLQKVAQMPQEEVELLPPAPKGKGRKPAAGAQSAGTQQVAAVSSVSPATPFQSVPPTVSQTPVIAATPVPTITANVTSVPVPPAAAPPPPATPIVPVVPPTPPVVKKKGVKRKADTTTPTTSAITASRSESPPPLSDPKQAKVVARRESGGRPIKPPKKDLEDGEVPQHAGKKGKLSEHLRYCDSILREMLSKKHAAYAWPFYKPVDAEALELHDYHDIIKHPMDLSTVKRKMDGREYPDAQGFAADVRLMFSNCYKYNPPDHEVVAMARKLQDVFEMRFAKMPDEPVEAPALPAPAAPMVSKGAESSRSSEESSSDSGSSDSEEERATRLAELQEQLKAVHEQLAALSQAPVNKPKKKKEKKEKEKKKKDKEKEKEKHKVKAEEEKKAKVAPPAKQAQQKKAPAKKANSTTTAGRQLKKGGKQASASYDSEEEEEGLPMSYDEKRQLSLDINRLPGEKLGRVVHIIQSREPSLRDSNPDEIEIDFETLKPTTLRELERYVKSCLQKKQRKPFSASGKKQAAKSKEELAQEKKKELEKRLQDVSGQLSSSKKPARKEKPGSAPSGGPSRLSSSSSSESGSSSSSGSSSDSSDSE

[2] = target: T1, Bromodomain-containing protein 3; assay: Binding affinity to human partial length BRD3 BD2 (G306 to P416 residues) expressed in bacterial expression system assessed as change in melting temperature at 50 uM at 20 to 85 degreeC by SYPRO orange staining based thermal shift assay; summary of the method: as §1
Target sequence in this assay (Q15059 2-726 limits assumed): as above

[3] = target: T2, Bromodomain testis-specific protein (Homo sapiens, UniProt Q58F21); assay: Binding affinity to human partial length BRDT BD1 (N21 to E137 residues) expressed in bacterial expression system using H4K5acIC8acK12acK16ac-biotinylated peptide as substrate preincubated for 30 mins followed by substrate addition by AlphaScreen assay
Summary of the method: (§2)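 AlphaScreen. Biotinylated H4K5acK8acK12acK16ac peptide added at equal concentration to protein for 30 min. Donor and acceptor beads (25 µg/mL each) added, ≥1 h in the dark. Triplicate, curve-fitted, SEM.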

[4] = target: T2, Bromodomain testis-specific protein; assay: Binding affinity to human partial length BRDT BD2 (K250 to E382 residues) expressed in bacterial expression system assessed as change in melting temperature at 50 uM at 20 to 85 degreeC by SYPRO orange staining based thermal shift assay; summary of the method: as §1
[5] = target: Bromodomain-containing protein 2 (Homo sapiens, UniProt P25440); assay: Binding affinity to human partial length BRD2 BD2 (E348to D455 residues) expressed in bacterial expression system using H4K5acIC8acK12acK16ac-biotinylated peptide as substrate preincubated for 30 mins followed by substrate addition by AlphaScreen assay; summary of the method: as §2
Chain of Bromodomain-containing protein 2 (P25440 whole entry, the tested form may be a part): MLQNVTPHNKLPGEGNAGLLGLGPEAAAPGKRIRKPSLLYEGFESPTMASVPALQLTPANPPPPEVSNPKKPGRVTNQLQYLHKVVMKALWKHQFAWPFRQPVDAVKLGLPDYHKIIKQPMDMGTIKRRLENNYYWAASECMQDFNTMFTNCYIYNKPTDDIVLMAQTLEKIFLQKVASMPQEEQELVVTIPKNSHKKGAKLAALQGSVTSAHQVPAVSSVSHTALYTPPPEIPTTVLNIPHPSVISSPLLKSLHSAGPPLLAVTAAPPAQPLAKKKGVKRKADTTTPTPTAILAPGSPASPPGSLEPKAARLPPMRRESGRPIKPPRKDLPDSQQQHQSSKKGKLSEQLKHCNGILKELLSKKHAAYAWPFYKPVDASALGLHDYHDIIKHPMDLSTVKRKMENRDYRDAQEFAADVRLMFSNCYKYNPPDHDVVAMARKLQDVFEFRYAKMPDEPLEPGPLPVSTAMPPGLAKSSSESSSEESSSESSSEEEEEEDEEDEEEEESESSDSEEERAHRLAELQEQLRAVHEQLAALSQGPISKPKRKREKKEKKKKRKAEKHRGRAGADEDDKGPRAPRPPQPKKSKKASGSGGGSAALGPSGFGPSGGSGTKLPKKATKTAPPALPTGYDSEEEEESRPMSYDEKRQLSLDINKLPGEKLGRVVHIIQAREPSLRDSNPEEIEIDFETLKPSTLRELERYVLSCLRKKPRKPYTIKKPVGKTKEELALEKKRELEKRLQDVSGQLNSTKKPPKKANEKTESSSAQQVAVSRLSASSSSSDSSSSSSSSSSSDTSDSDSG

[6] = target: T1, Bromodomain-containing protein 3; assay: Binding affinity to human partial length BRD3 BD2 (G306 to P416 residues) expressed in bacterial expression system using H4K5acIC8acK12acK16ac-biotinylated peptide as substrate preincubated for 30 mins followed by substrate addition by AlphaScreen assay; summary of the method: as §2
Target sequence in this assay (Q15059 whole entry, the tested form may be a part): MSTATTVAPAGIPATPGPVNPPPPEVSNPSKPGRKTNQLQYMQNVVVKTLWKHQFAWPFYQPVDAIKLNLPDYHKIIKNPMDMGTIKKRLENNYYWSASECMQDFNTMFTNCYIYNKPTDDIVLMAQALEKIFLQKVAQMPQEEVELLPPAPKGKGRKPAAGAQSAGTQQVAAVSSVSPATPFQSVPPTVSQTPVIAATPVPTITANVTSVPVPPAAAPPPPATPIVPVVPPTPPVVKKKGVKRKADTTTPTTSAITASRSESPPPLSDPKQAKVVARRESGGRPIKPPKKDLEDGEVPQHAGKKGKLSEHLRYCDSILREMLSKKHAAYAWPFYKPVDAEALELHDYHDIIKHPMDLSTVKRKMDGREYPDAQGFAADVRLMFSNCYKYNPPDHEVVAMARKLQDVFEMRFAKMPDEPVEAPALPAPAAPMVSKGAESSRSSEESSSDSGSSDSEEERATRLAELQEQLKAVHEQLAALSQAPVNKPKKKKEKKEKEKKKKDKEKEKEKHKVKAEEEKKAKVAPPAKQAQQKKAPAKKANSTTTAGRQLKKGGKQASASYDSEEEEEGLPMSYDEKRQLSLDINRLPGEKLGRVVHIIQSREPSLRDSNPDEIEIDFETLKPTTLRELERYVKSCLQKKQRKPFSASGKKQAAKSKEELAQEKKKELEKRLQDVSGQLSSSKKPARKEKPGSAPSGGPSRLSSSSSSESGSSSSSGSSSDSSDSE

[7] = target: T1, Bromodomain-containing protein 3; assay: Binding affinity to 6His-tagged BRD3-BD1 (unknown origin) by MST assay
Summary of the method: (§3)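 His6-tagged BD (80 nM) after size-exclusion, labelled 1:1 with 10 nM Red-tris-NTA in PBST (0.05% Tween-20) for 30 min at room temperature, then centrifuged. Mixed with an equal volume of serially diluted compound. Thermophoresis read at 40% LED/MST power. Triplicate data curve-fitted, error as SEM.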
Target sequence in this assay (Q15059 whole entry, the tested form may be a part): as above

[8] = target: T1, Bromodomain-containing protein 3; assay: Binding affinity to 6His-tagged BRD3-BD2 (unknown origin) by MST assay; summary of the method: as §3
Target sequence in this assay (Q15059 whole entry, the tested form may be a part): as above

[9] = Cytotoxicity against HFF cells assessed as reduction in cell viability measured after 72 hrs by MTS assay; type: toxicity, cell-based; conditions: human
Summary of the method: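 MTS viability assay run in triplicate wells. Serial dilutions in DMSO were given, with DMSO as negative control and doxorubicin as positive control, and incubated 72 h. MTS reagent was added for 2 h and absorbance read at 490 nm. % cytotoxicity = (A_medium − A_treatment)/A_medium × 100. EC50 ± SD was taken from dose-response curves of at least three independent experiments.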

[10] = tested on: VCaP; assay: Downregulation of BRD2 mRNA levels in human VCaP cells at 25 to 2500 nM incubated for 24 hrs by qRT-PCR analysis; type: functional, cell-based; conditions: dose 25-2500 nM
Summary of the method: (§4)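 VCaP cells grown to 50% confluence, then treated with compound or DMSO (Methods state 16 h, legend states 24 h). Total RNA isolated, cDNA made from 1 µg RNA, SYBR Green qPCR run in triplicate. Expression by ΔΔCt, normalised to GAPDH. Three independent experiments, SEM.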

[11] = tested on: VCaP; assay: Downregulation of BRD3 mRNA levels in human VCaP cells at 25 to 2500 nM incubated for 24 hrs by qRT-PCR analysis; type: functional, cell-based; conditions: dose 25-2500 nM; summary of the method: as §4
[12] = tested on: VCaP; assay: Downregulation of BRD4 mRNA levels in human VCaP cells at 25 to 2500 nM incubated for 24 hrs by qRT-PCR analysis; type: functional, cell-based; conditions: dose 25-2500 nM; summary of the method: as §4
[13] = tested on: VCaP; assay: Downregulation of AR […] expression in human VCaP cells incubated for 24 hrs by qRT-PCR analysis; type: functional, cell-based; conditions: dose 25-2500 nM; summary of the method: as §4
[14] = target: T1, Bromodomain-containing protein 3; assay: Induction of BRD3 degradation in human MDA-MB-231 cells incubated for 16 hrs by immunoblotting analysis; type: cell-based
Summary of the method: (§5)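 MDA-MB-231 or PC-3 cells at 50% confluence in DMEM/10% FBS/pen-strep, treated 16 h with doses falling tenfold from 10 µM to 1 nM. RIPA lysates immunoblotted for BRD2, BRD3 and BRD4 with GAPDH as control. DC50 derived from band densitometry. SEM, n = 2.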

[15] = target: T3, Bromodomain-containing protein 4 (Homo sapiens, UniProt O60885); assay: Induction of BRD4 degradation in human PC-3 cells incubated for 16 hrs by immunoblotting analysis; type: cell-based; summary of the method: as §5
[16] = target: T3, Bromodomain-containing protein 4; assay: Induction of BRD4 degradation in human MDA-MB-231 cells at 0.025 to 2.5 uM incubated for 24 hrs by qRT-PCR analysis; type: cell-based; conditions: dose 0.025-2.5 µM
Summary of the method: (§6)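 MDA-MB-231 cells treated for 24 h at doses rising tenfold from 25 nM to 2.5 µM. Gene expression measured by qRT-PCR. SEM, n = 3.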

[17] = tested on: MDA-MB-231; assay: Effect on BET mRNA levels in human MDA-MB-231 cells at 0.025 to 2.5 uM incubated for 24 hrs by qRT-PCR analysis; type: functional, cell-based; conditions: dose 0.025-2.5 µM; summary of the method: as §6
[18] = target: T3, Bromodomain-containing protein 4; assay: Induction of BRD4 degradation in human MDA-MB-231 cells assessed as decrease in BET half life at 10 uM incubated for 8 hrs in presence of cycloheximide by immunoblotting analysis; type: cell-based
Summary of the method: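 MDA-MB-231 time-course. Cells given 50 µg/mL cycloheximide plus DMSO, or 50 µg/mL cycloheximide plus 10 µM compound. RIPA lysates immunoblotted for BRD2, BRD3 and BRD4 with GAPDH as control.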

[19] = target: T1, Bromodomain-containing protein 3; assay: Induction of BRD3 degradation in human MDA-MB-231 cells at 10 uM by immunoblotting analysis; type: cell-based; conditions: time 8.0 hrs
Target sequence in this assay (Q15059 2-726 limits assumed): as the sequence (Q15059 2-726 limits assumed) above

[20] = target: T1, Bromodomain-containing protein 3; assay: Induction of BRD3 degradation in human MDA-MB-231 cells at 10 uM incubated for 8 hrs in presence of MG132 by immunoblotting analysis; type: cell-based
Target sequence in this assay (Q15059 2-726 limits assumed): as above

[21] = target: T3, Bromodomain-containing protein 4; assay: Induction of BRD4 degradation in human MDA-MB-231 cells at 10 uM incubated for 8 hrs in presence of MG132 by immunoblotting analysis; type: cell-based
[22] = target: T3, Bromodomain-containing protein 4; conditions: dose 50.0 µM
[23] = tested on: DU-145; assay: Antiproliferative activity against AR-negative human DU-145 cells assessed as reduction in cell viability measured after 72 hrs by MTS assay; conditions: DU-145, 72 h

Structure (SMILES): CC(=O)OC[C@]12CC[C@H]3[C@@H](C[C@H]4O[C@]45CC=CC(=O)[C@]35C)[C@]1(O)CC[C@@]2(O)[C@@](C)(O)[C@H]1CC(C)=C(C)C(=O)O1
- ΔTm [1]: 12.5 °C
- ΔTm [2]: 7.45 °C
- IC50 [3]: 403 nM
- ΔTm [4]: 7.58 °C
- IC50 [5]: 244 nM
- IC50 [6]: 108 nM
- Kd [7]: 14.1 nM
- Kd [8]: 149 nM
- EC50 at 72 h [9]: > 2000 nM
- Activity [10]: inactive
- Activity [11]: inactive
- Activity [12]: inactive
- Activity [13]: Dose-Dependent Effect
- Activity [14]: Dose-Dependent Effect
- DC50 [14]: 23.9 nM
- Activity [15]: Dose-Dependent Effect
- DC50 [15]: 56.7 nM
- Activity [16]: inactive
- Activity [17]: inactive
- Activity [18]: Active
- Activity [19]: Active
- Activity [20]: inactive
- Activity [21]: inactive
- ΔTm [22]: 11.8 °C
- EC50 [23]: 263 nM
